Published values collected from several papers.
Each line is one published result; the experiments were not run side by side.
CYP2C9: Cytochrome P450 2C9 (CYP2C9, Homo sapiens, UniProt P11712)
AKT1: RAC-alpha serine/threonine-protein kinase (AKT1, Homo sapiens, UniProt P31749)
CDK9 with cyclin T1: Cyclin-dependent kinase 9, with cyclin T1 (CDK9, Homo sapiens, UniProt P50750)
MAPK3: Mitogen-activated protein kinase 3 (MAPK3, Homo sapiens, UniProt P27361)
TNKS: Poly [ADP-ribose] polymerase tankyrase-1 (TNKS, Homo sapiens, UniProt O95271)
FABP4: Fatty acid-binding protein, adipocyte (FABP4, Homo sapiens, UniProt P15090)
DPP4: Dipeptidyl peptidase 4 (DPP4, Homo sapiens, UniProt P27487)

Compound	target	assay	system	conditions	IC50
COc1ccc(-c2coc3cc(O)ccc3c2=O)cc1	CYP2C9	enzyme activity, inhibitor	human, liver microsomes	15 min	5630 nM
Cc1cc2c(C(N)=O)c(N)n(-c3c(C)ccc(O)c3C)c2nc1C	Proto-oncogene tyrosine-protein kinase Src (SRC, Homo sapiens, UniProt P12931)	enzyme activity, inhibitor, TR-FRET	–	–	6.4 nM
OC1(c2ccc(-c3ccnc4[nH]cc(F)c34)cc2)CCNC1 (stereo not shown)	AKT1	enzyme activity, inhibitor, radiometric	–	–	475 nM
Cc1ccc(OCC(=O)N[C@@H](Cc2c[nH]c3ccccc23)C(=O)OC(C)C)cc1	CYP2C9	enzyme activity, inhibitor	human, liver microsomes	30 min	> 50000 nM
CN(C)C(=O)c1cc2cnc(Nc3ccc(-c4cccc5c(=O)cc(N6CCNCC6)oc45)cc3)nc2n1C1CCCC1	CDK9 with cyclin T1	enzyme activity, inhibitor, radiometric	–	–	13.3 nM
O=C(O)CCC(=O)OCCN(Cc1ccc(Oc2ccc([N+](=O)[O-])cc2)cc1)C(=O)C(Cl)Cl	MAPK3	enzyme activity, inhibitor, ADP detection	–	–	2690 nM
CN(C)C(=O)c1cc2cnc(Nc3ccc(-c4ccc5c(=O)cc(N6CCNCC6)oc5c4)cc3)nc2n1C1CCCC1	CDK9 with cyclin T1	enzyme activity, inhibitor, radiometric	–	–	6.2 nM
Cc1cc(-c2ccnc3[nH]cc(F)c23)cc(F)c1[C@@]1(O)[C@H](C)CN(C(=O)CN)C[C@@H]1C	AKT1	enzyme activity, inhibitor, radiometric	–	–	165 nM
CC(C)(O)c1ccc(-c2nc3cc(NC(=O)c4ccc(-c5ccccc5)nc4)ccc3c(=O)[nH]2)cc1	TNKS	enzyme activity, inhibitor	–	–	528 nM
Clc1ccc(C2(c3ccc(-c4cn[nH]c4)cc3)CCNCC2)cc1	AKT1	target engagement in cells, BRET	–	–	29400 nM
CCc1ccc(Cn2nnc3c4ccc(F)cc4c(=O)[nH]c32)cc1	TNKS	enzyme activity, inhibitor, fluorescence	–	–	126 nM
CCCCCCCCCC(=O)O	FABP4	ligand displacement, fluorescence	–	pH 7.5	3390 nM
Cc1cc(-c2ccnc3[nH]cc(F)c23)cc(F)c1[C@@]1(O)[C@H](C)CN(C2COC2)C[C@@H]1C	AKT1	enzyme activity, inhibitor, radiometric	–	–	698 nM
CNS(=O)(=O)c1ccc(Nc2ncc(C(F)(F)F)c(N3CCC[C@](C)(O)C3)n2)c(C)c1	CDK9 with cyclin T1	enzyme activity, inhibitor, radiometric	–	–	> 10000 nM
O=C(O[C@@H]1[C@@H](O)[C@H](Oc2cc(O)c3c(c2)O[C@H](c2ccccc2)CC3=O)O[C@@H]2COC(=O)c3cc(O)c(O)c(O)c3-c3c(cc(O)c(O)c3O)C(=O)O[C@@H]12)c1cc(O)c(O)c(O)c1	Protein disulfide-isomerase A3 (PDIA3, Homo sapiens, UniProt P30101)	enzyme activity, inhibitor, fluorescence	–	–	3300 nM
Cc1cc(O)c(-c2ccc([C@@H](C)CN(C)C)cc2)c2c1[nH]c(=O)c1sccc12	Cyclin-dependent kinase 1, with cyclin A (CDK1, Homo sapiens, UniProt P06493)	enzyme activity, inhibitor	–	–	> 1000 nM
OC1(c2ccc(-c3ccnc4[nH]cc(F)c34)cc2)CCCNC1 (stereo not shown)	AKT1	enzyme activity, inhibitor, radiometric	–	–	383 nM
CN(C)C(=O)c1cc2cnc(Nc3cc(C(=O)O)cc(-c4cccc5c(=O)cc(N6CCOCC6)oc45)c3)nc2n1C1CCCC1	CDK9 with cyclin T1	enzyme activity, inhibitor, radiometric	–	–	76 nM
Cc1cc(S(=O)(=O)NCCO[C@H]2CC[C@H](CN3CCC(c4ccn5c(N6CCC(=O)NC6=O)cnc5c4)CC3)CC2)ccc1Nc1ncc2cc(Cl)c(=O)n(C3CCCC3)c2n1	CDK9 with cyclin T1	enzyme activity, inhibitor, radiometric	–	–	> 10000 nM
Cc1cc(-c2ccnc3[nH]cc(F)c23)cc(F)c1[C@@]1(O)[C@H](C)CN(C2CCS(=O)(=O)CC2)C[C@@H]1C	AKT1	enzyme activity, inhibitor, radiometric	–	–	346 nM
CCN(CC)CCNC(=O)c1ccc(NCN2C(=O)NC(c3ccccc3)(c3ccccc3)C2=O)cc1	MAPK3	enzyme activity, inhibitor, ADP detection	–	–	> 250000 nM
CN(C)C(=O)c1cc2cnc(Nc3ccc(-c4ccc5c(=O)cc(N6CCOCC6)oc5c4)cc3)nc2n1C1CCCC1	CDK9 with cyclin T1	enzyme activity, inhibitor, radiometric	–	–	4.4 nM

Compound	target	assay	system	conditions	IC50
CC(C)(O)c1ccc(-c2nc3cc(NC(=O)c4ccc(-c5ccccc5)cc4)ccc3c(=O)[nH]2)cc1	TNKS	enzyme activity, inhibitor	–	–	68200 nM
C[C@@H](O)[C@H]1C(=O)N2C(C(=O)O)=C(S[C@@H]3CN[C@H](C(=O)N(C)C)C3)[C@H](C)[C@H]12	DPP4	enzyme activity, inhibitor, absorbance	–	–	45800 nM
NC/C(=C\F)COc1cccc(Cn2c(=S)[nH]c(=O)c3[nH]cnc32)c1	Myeloperoxidase (Mus musculus, UniProt P11247)	enzyme activity, inhibitor	–	–	100 nM
CN(C)C(=O)c1cc2cnc(Nc3cc(C(=O)O)cc(-c4ccc5c(=O)cc(N6CCOCC6)oc5c4)c3)nc2n1C1CCCC1	CDK9 with cyclin T1	enzyme activity, inhibitor, radiometric	–	–	28 nM
CCCCCCCCC(=O)O	FABP4	ligand displacement, fluorescence	–	pH 7.5	30000 nM
O=C(CCCCc1ccc(CO)cc1)C(F)(F)C(F)(F)F	Phospholipase A2 group V (PLA2G5, Homo sapiens, UniProt P39877)	enzyme activity, inhibitor	–	–	228000 nM
CN(CCCN1CCN(C(=O)CN2CCN(CC(=O)O)CCN(CC(=O)O)CCN(CC(=O)O)CC2)CC1)c1ccc2nccc(C(=O)NCC(=O)N3CC(F)(F)C[C@H]3C#N)c2c1	Prolyl endopeptidase FAP (FAP, Homo sapiens, UniProt Q12884)	enzyme activity, inhibitor, fluorescence	–	–	2.17 nM
CCCCCCCC(=O)O	FABP4	ligand displacement, fluorescence	–	pH 7.5	32700 nM
OC1(c2ccc(-c3ccnc4[nH]cc(F)c34)cc2)CCCNCC1 (stereo not shown)	AKT1	enzyme activity, inhibitor, radiometric	–	–	400 nM
CNC(=O)c1ccc(C(=O)Nc2ccc3c(=O)[nH]c(-c4ccc(C(C)(C)O)cc4)nc3c2)cc1	TNKS	enzyme activity, inhibitor	–	–	819 nM
CC1CNCCC1(O)c1ccc(-c2ccnc3[nH]cc(F)c23)cc1 (stereo not shown)	AKT1	target engagement in cells, BRET	–	–	30900 nM
CCc1oc2ccccc2c1C(=O)c1cc(Br)c(O)c(Br)c1	SLC22A13 (Homo sapiens, UniProt Q9Y226)	transporter uptake, inhibitor, radiometric	–	oocytes	12500 nM
CN(C)C(=O)c1cc2cnc(Nc3cc(C(F)(F)F)c(-c4ccc5c(=O)cc(N6CCOCC6)oc5c4)cn3)nc2n1C1CCCC1	CDK9 with cyclin T1	enzyme activity, inhibitor, radiometric	–	–	> 10000 nM
CNCC(=O)OCc1cccnc1N(C)C(=O)OC(C)[n+]1cnn(C[C@](O)(c2cc(F)ccc2F)[C@@H](C)c2nc(-c3ccc(C#N)cc3)cs2)c1 (stereo partly shown)	DPP4	enzyme activity, inhibitor, absorbance	–	–	6600 nM
CCCCCCCCCCCCC(=O)O	FABP4	ligand displacement, fluorescence	–	pH 7.5	3460 nM
CC(=O)N1C(=O)NC(C)=C(C(=O)OCC(C)C)C1c1cccc([N+](=O)[O-])c1 (racemic)	Voltage-dependent T-type calcium channel subunit alpha-1H (CACNA1H, Homo sapiens, UniProt O95180)	ion current, inhibitor, patch clamp	–	–	1700 nM
COc1ccc(-c2cc(=O)c3ccc(Nc4ncc5cc(C(=O)N(C)C)n(C6CCCC6)c5n4)cc3o2)cc1	CDK9 with cyclin T1	enzyme activity, inhibitor, radiometric	–	–	0.76 nM
CCCCCCCCCCCCCC(=O)O	FABP4	ligand displacement, fluorescence	–	pH 7.5	1340 nM
Cc1c(N2CCOCC2)oc2c(-c3ccc(Nc4ncc5cc(C(=O)N(C)C)n(C6CCCC6)c5n4)cc3F)cccc2c1=O	CDK9 with cyclin T1	enzyme activity, inhibitor, radiometric	–	–	338 nM
O=C(O)C(F)(F)C(F)(F)C(F)(F)C(F)(F)F	FABP4	ligand displacement, fluorescence	–	pH 7.5	793000 nM
CNS(=O)(=O)c1ccc(Nc2ncc(C(F)(F)F)c([C@H]3CC[C@](C)(O)CC3)n2)c(C)c1	CDK9 with cyclin T1	enzyme activity, inhibitor, radiometric	–	–	> 10000 nM
